Source: PubChem BioAssay (several laboratories)
HNF4A DNA FP – change in binding of human HNF4 alpha to DNA | P41235 | HNF4a-FITC DNA binding, fluorescence polarization, 1 h | activity change, % at 10 µM | 360,000 compounds, 0.3% hits; in the data active = activity change above about 30%, passing the limit was not always enough
CSN inh – CSN deneddylation inhibition | Purified CSN, SCF-Nedd8-OG deneddylation, fluorescence polarization | inhibition, % at 12.5 µM | 360,000 compounds, 0.38% hits | AID 651999;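 active = pattern-corrected inhibition above about 35%, with an unprinted fluorescence ratio check between 0.5 and 1.5, limit read from the data, passing the limit was not always enough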
Target sequence (Q92905 whole entry, looked up, one chain of several): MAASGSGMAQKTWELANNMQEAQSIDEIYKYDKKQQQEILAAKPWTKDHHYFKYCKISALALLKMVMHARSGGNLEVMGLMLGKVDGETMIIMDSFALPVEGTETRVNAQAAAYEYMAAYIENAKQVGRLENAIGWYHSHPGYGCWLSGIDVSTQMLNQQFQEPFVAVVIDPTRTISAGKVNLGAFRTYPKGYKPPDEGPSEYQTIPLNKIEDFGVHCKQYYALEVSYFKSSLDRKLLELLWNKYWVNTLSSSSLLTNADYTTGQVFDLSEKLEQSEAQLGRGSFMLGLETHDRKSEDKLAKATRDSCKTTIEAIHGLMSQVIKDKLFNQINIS
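Schedule: reaction 90 min, room temperature / Assay system: HEK293T-derived human Csn5 enzyme / Input: Csn5 at 0.24 nM final / Measure: inhibition of Csn5 cleavage, % / Control set: substrate-only high control, full reaction low control / Technique: fluorescence polarization of the substrate / Buffer or medium: Tris/NaCl/DTT buffer, pH 7.5 / Reagent: SCFSkp2-Nedd8OG substrate at 10 nM final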
TPT1 inhibitor – blocks Candida albicans tRNA 2'-phosphotransferase; recombinant caTPT1, FP RNA substrate dephosphorylation; inhibition, % at 5 µM; 300,000 compounds, 0.81% hits;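 active = inhibition above the mean of all tested compounds plus 3 SD, set per screening campaign, cut at about 24% in these data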
Rpn11 block – Rpn11 (human) deubiquitinase inhibition. AID 588493. O00487. inhibition, % at 20 µM. human 26S proteasome, Ub4-pepOG fluorescence polarization; 20S core pre-blocked with epoxomicin. 360,000 compounds, 0.59% hits;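 active = inhibition at 20 µM, scaled to each plate's controls, above about 33%, limit read from the data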
Target sequence (O00487 whole entry, looked up): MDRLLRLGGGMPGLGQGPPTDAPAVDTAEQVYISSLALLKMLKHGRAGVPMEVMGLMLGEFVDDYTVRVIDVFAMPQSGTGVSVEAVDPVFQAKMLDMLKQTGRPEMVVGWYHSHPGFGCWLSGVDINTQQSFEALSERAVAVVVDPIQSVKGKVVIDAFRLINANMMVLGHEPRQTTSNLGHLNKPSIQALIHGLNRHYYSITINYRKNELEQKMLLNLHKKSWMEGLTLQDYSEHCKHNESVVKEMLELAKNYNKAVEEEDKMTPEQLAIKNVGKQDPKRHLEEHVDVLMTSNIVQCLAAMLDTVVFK
Myeloid diff MLP – compounds promoting myeloid differentiation; 360,000 compounds, 1% hits; ER-HoxA9 myeloid progenitors, lysozyme-GFP differentiation, flow cytometry; calls only at 10 µM;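 active = normalized GFP-positive differentiation at or above the plate's own cutoff, the solvent-only control mean plus 3 SD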;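 note: cells exposed to compound for four days before flow analysis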
Myeloid diff – promotes myeloid progenitor differentiation; calls only; AID 651706; shares compounds with Myeloid diff MLP; 2,300 compounds, 2% hits; ER-HoxA9 myeloid progenitors, GFP/Mac1 double-positive flow;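 active = share of green or green-and-red cells above 9 and 9% in run 1 or 4 and 3% in run 2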
GFP autofluor – flagged as fluorescent in myeloid differentiation counter-screen. shares compounds with Myeloid diff MLP. ER-HoxA9 myeloid progenitors, no estrogen, GFP autofluorescence flow cytometry; vehicle wells 0%, positive control 100%. fluorescence response, % (concentration not given with the values). 2,300 compounds, 7.4% hits. AID 651707;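 active = over 5% cells positive for green fluorescent reporter, or over 2% positive for both it and APC stain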
A number is an active result; - = inactive; ? = inconclusive; . = not tested or not shown; + = active, no number. Rows were chosen to be rich in hits. Some 2.3% of all compounds tested hit in one or more screens of this group.

SMILES	HNF4A DNA FP	CSN inh	TPT1 inhibitor	Rpn11 block	Myeloid diff MLP	Myeloid diff	GFP autofluor
Nc1c(Cl)cc2c(c1Br)Cc1ccccc1-2	-	-	.	-	-	.	.
CC(C)=C[C@H]1C[C@H](C)[C@H]2CC[C@H](C)c3c(O[C@@H]4O[C@@H](C)[C@@H](O)[C@@H](O)[C@@H]4O)c(O)c(C)c1c32	-	-	.	-	-	.	.
CCOc1cc(C)c(S(=O)(=O)Nc2ccc(Cl)cn2)cc1C	-	-	-	-	-	-	-
Cc1ccc(-n2nc3c(c2NC(=O)c2cccs2)CS(=O)(=O)C3)cc1C	-	-	-	-	-	.	.
CCCn1c(/C=N/Nc2nc3ccccc3[nH]2)nc2ccccc21	-	-	.	-	?	.	.
COC(=O)c1ccc(/C=C2\SC(=S)N(CCCC(=O)N3CCOCC3)C2=O)cc1	-	-	.	-	-	.	.
O=C(CCc1ccccc1)N/N=C/c1cc(Br)ccc1O	-	-	-	-	-	-	-
COCCN1C(=O)CSCC1(C)C(=O)Nc1c(C)cccc1C (stereo not drawn)	-	-	.	.	-	.	.
O=C(c1ccc(S(=O)(=O)N2CCOCC2)cc1)N1CCN(c2ccc(F)cc2)CC1	-	-	-	-	-	-	-
O=C(NCCc1ccccc1)c1cccc(N2CCCC2=O)c1	-	-	-	-	-	.	.
COc1cccc(Oc2cnc(N)nc2-c2ccc(OC)cc2O)c1	-	-	-	-	-	.	.
Cc1sc(NC(=O)C2=COCCO2)c(C(N)=O)c1C	-	-	-	-	-	.	.
COc1ccccc1COc1cccn2c(N(C)C(=O)CCC3CCCC3)c(C)nc12	-	-	.	-	+	-	-
CCN1/C(=C/C=C/C=C/c2sc3ccccc3[n+]2CC)Sc2ccccc21	.	.	-	.	.	.	.
O=C(O)c1ccc(-c2ccc(O)c(F)c2)cc1	-	-	-	-	-	-	-
COc1ccccc1/C=C1\SC(=S)N(C(C(=O)O)c2ccccc2)C1=O (stereo not drawn)	-	-	-	-	-	.	.
CCn1c(-c2sc(-c3ccccc3)nc2C)n[nH]c1=S	-	-	-	-	+	-	-
CC(=O)Nc1ccc(NC(=O)C(C)Oc2ccc(Cl)cc2Cl)cc1 (stereo not drawn)	-	-	-	-	-	.	.
CCC(CO)Oc1cc(NCc2ccc(Cl)cc2)c2ncn(C(C)C)c2c1 (stereo not drawn)	-	-	.	-	-	-	-
N#Cc1c(C(F)(F)F)cc(-c2ccccc2)nc1SCC(=O)Nc1sc2c(c1C#N)CCC2	-	-	-	-	-	-	-
COC(=O)C[C@H]1C=C[C@@H](NC(=O)C2CC2)[C@@H](CO)O1	-	-	.	.	-	.	.
O=S(=O)(c1ccccc1)c1nc(-c2ccco2)oc1NCc1cccnc1	-	-	-	-	+	-	-
c1ccc(C2=Nn3c(nnc3-c3ccccn3)SC2)cc1	-	-	-	-	-	-	-
Cc1ccc2c(c1)CCCN2C(=O)c1cc2ccccc2oc1=O	-	-	-	-	-	.	.
COc1ccc(CC(NC(C)=O)C(=O)NC2CCN(C(=O)c3cnccn3)CC2)cc1 (stereo not drawn)	-	-	-	-	-	-	-
SMILES	HNF4A DNA FP	CSN inh	TPT1 inhibitor	Rpn11 block	Myeloid diff MLP	Myeloid diff	GFP autofluor
CC1CCN(c2ccc3c(c2)S(=O)(=O)c2cccc(C(=O)NCc4ccc(F)cc4)c2C3=O)CC1	-	-	.	-	-	.	.
O=C(CCCn1c(=S)[nH]c2cc3c(cc2c1=O)OCO3)N1CCN(c2ncccn2)CC1	-	-	-	-	-	-	-
C[C@@H]1CN([C@@H](C)CO)C(=O)c2cccc(NS(C)(=O)=O)c2O[C@H]1CN(C)Cc1ccc(Oc2ccccc2)cc1	-	-	.	-	-	-	-
Cc1sc(NC(=O)c2ccccc2)c(C(c2ccccn2)N2CCN(CCO)CC2)c1C (stereo not drawn)	-	-	-	-	-	-	-
CCC(C)c1c(O)nc(SCC(=O)N2CCOCC2)[nH]c1=O (stereo not drawn)	-	-	-	-	-	-	-
COc1ccccc1/C=C/C1(C(=O)NC2CCCC2)CC(=O)N1c1ccccc1 (stereo not drawn)	-	-	-	-	+	-	-
CC(C)(C)c1ccc(C(=O)O[C@H]2[C@H](Cc3ccccc3)NS(=O)(=O)[C@H]3C[C@@H]4C=C[C@]23O4)cc1	-	-	.	-	-	.	.
c1ccc(C2=Nn3c(nnc3-c3ccncc3)SC2)cc1	-	-	-	-	-	.	.
O=C(CSc1ncccn1)N1CCC(Cc2ccccc2)CC1	-	-	-	-	-	.	.
CC(c1ccccc1)n1c(SCC(=O)Nc2ccccc2)n[nH]c1=O (stereo not drawn)	-	-	-	-	-	.	.
O=C(NN1C(=O)CSC1=S)c1cccnc1	-	-	-	.	-	.	.
CSc1ccc(S(=O)(=O)NCc2ccc(Cl)cc2Cl)cc1	-	-	-	-	-	.	.
O=C(Nc1cccc2ccccc12)C1CCN(C(=O)Cc2ccccc2)CC1	-	-	-	-	.	-	-
CC/C(=N/NC(=O)c1ccc2c(c1)OCO2)c1ccccc1O	-	-	-	-	-	-	-
O=C(NCCc1ccccc1)C(=O)NCC1CCCN1S(=O)(=O)c1ccccc1 (stereo not drawn)	-	-	-	-	+	-	-
Cc1cccc(NC(=S)N(C)C2CCCCC2)c1	-	-	-	-	-	-	-
Cc1ccc(-n2nnnc2Sc2nc([N+](=O)[O-])nn2C)c(C)c1	-	-	-	-	-	.	.
Cc1cccc(NC(=O)c2ccc(NS(=O)(=O)c3cccc4cccnc34)cc2)c1	-	-	.	-	-	-	-
CC(=O)c1cccc(NC(=O)N2C3CCCC2CC(NC(=O)C2CC2)C3)c1 (stereo not drawn)	-	-	-	-	-	.	.
CCCOc1ccc2[nH]cc(C(=O)O)c(=O)c2c1	-	-	-	-	-	-	-
O=C(NCc1cccc(C(F)(F)F)c1)C1C(=O)Nc2ccccc2C(=O)N1C1CCCC1 (stereo not drawn)	-	-	.	.	-	.	.
CCOc1ccc(OCc2ccc(C(=O)NN)o2)cc1	-	-	-	-	+	-	-
Cc1ccc2oc(=O)c3cc(C(=O)NCCN4CCN(C)CC4)sc3c2c1	-	-	-	-	-	.	.
O=C1NC2(CCCCC2)C(=O)N1/N=C/c1ccc(O)cc1O	-	-	-	-	+	-	-
O=C1C=C(c2ccc3[nH]ccc3c2)C[C@@H](c2ccc(Cl)cc2)C1	-	-	.	-	-	.	.
Cc1cc(C(=O)Nc2nccs2)c2cc(F)ccc2n1	-	-	-	-	-	-	-
